Results reported in ChEMBL document CHEMBL2424583, “Structure-activity relationship and in vitro and in vivo evaluation of the potent cytotoxic anti-microtubule agent N-(4-methoxyphenyl)-N,2,6-trimethyl-6,7-dihydro-5H-cyclopenta[d]pyrimidin-4-aminium chloride and its analogues as antitumor agents” (J Med Chem, 2013).

Columns and labels:
MDA-MB-468 = assay: Cytotoxicity against human MDA-MB-468 cells assessed as growth inhibition after 48 hrs by SRB assay; type: functional; details: MDA-MB-468, 48 h
MCF7 = assay: Cytotoxicity against human MCF7 cells assessed as growth inhibition after 48 hrs by SRB assay; type: functional; details: MCF7, 48 h
PC-3 = assay: Cytotoxicity against human PC3 cells assessed as growth inhibition after 48 hrs by SRB assay; type: functional; details: PC-3, 48 h
ACHN = assay: Cytotoxicity against human ACHN cells assessed as growth inhibition after 48 hrs by SRB assay; type: functional
OVCAR-8 = assay: Cytotoxicity against human OVCAR8 cells assessed as growth inhibition after 48 hrs by SRB assay; type: functional; details: OVCAR-8, 48 h
SK-MEL-5 = assay: Cytotoxicity against human SK-MEL-5 cells assessed as growth inhibition after 48 hrs by SRB assay; type: functional; details: SK-MEL-5, 48 h
SK-MEL-2 = assay: Cytotoxicity against human SK-MEL-2 cells assessed as growth inhibition after 48 hrs by SRB assay; type: functional; details: SK-MEL-2, 48 h
M14 = assay: Cytotoxicity against human M14 cells assessed as growth inhibition after 48 hrs by SRB assay; type: functional; details: M14, 48 h
LOX IMVI = assay: Cytotoxicity against human LOXIMVI cells assessed as growth inhibition after 48 hrs by SRB assay; type: functional
SNB-19 = assay: Cytotoxicity against human SNB19 cells assessed as growth inhibition after 48 hrs by SRB assay; type: functional; details: SNB-19, 48 h
SW-620 = assay: Cytotoxicity against human SW620 cells assessed as growth inhibition after 48 hrs by SRB assay; type: functional; details: SW-620, 48 h
KM12 = assay: Cytotoxicity against human KM12 cells assessed as growth inhibition after 48 hrs by SRB assay; type: functional; details: KM12, 48 h
HCT-116 = assay: Cytotoxicity against human HCT116 cells assessed as growth inhibition after 48 hrs by SRB assay; type: functional; details: HCT-116, 48 h
HCC 2998 = assay: Cytotoxicity against human HCC2998 cells assessed as growth inhibition after 48 hrs by SRB assay; type: functional; details: HCC 2998, 48 h
NCI-H522 = assay: Cytotoxicity against human NCI-H522 cells assessed as growth inhibition after 48 hrs by SRB assay; type: functional; details: NCI-H522, 48 h
COLO 205 = assay: Cytotoxicity against human COLO205 cells assessed as growth inhibition after 48 hrs by SRB assay; type: functional; details: COLO 205, 48 h
A549 = assay: Cytotoxicity against human A549 cells assessed as growth inhibition after 48 hrs by SRB assay; type: functional; details: A549, 48 h
SR = assay: Cytotoxicity against human SR cells assessed as growth inhibition after 48 hrs by SRB assay; type: functional
K562 = assay: Cytotoxicity against human K562 cells assessed as growth inhibition after 48 hrs by SRB assay; type: functional; details: K562, 48 h
[1] = Relative resistance, ratio of IC50 for M6-6 in human SKOV3 cells to IC50 for human SKOV3 cells; parameters: species or system SK-OV-3
Method in brief: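 SRB antiproliferative assay on isogenic pairs: parental SK-OV-3 vs Pgp-overexpressing SK-OV-3 MDR-M6-6, and parental HeLa vs βIII-tubulin-transfected HeLa. IC50 is the mean ± SD of at least three independent experiments. Relative resistance (Rr) is the IC50 of the transduced line divided by the IC50 of the parental line.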

MDA-MB-231 [2] = assay: Antitumor activity against human MDA-MB-231 cells xenografted in athymic nude mouse assessed as tumor log cell kill at 75 mg/kg, ip qd administered every other day started on day 14 for 5 days followed by compound readministration on day 27; type: functional; details: route intraperitoneal
Method in brief: (§1)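 Female athymic nude mice were implanted sc with an MDA-MB-231T tumour fragment, and tumours were staged to about 125 mg. Drug was given ip in 10% DMSO in saline/Tween 80, with courses starting day 14 and repeated from day 27. There were 8 animals per treated group and 16 controls. Read-outs were body weight, deaths, median tumour mass as T/C, days to a predetermined size as T-C/C, and net log cell kill.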

MDA-MB-231 [3] = assay: Antitumor activity against human MDA-MB-231 cells xenografted in athymic nude mouse assessed as net tumor log cell kill at 50 mg/kg, ip qd administered on day 14 for 5 days followed by compound readministration on day 27; type: functional; details: route intraperitoneal; method in brief: as §1
Mus musculus [4] = assay: Toxicity in athymic nude mouse xenografted in human MDA-MB-231 cells assessed as mortality at 50 mg/kg, ip bid administered every other day started on day 14 followed by compound readministration every other day started on day 27; type: organism-based; parameters: dose 50 mg/kg, route intraperitoneal; details: in vivo; method in brief: as §1
Mus musculus [5] = assay: Toxicity in athymic nude mouse xenografted in human MDA-MB-231 cells assessed as mortality at 75 mg/kg, ip qd administered on day 14 for 5 days followed by compound readministration on day 27; type: organism-based; parameters: dose 75 mg/kg, route intraperitoneal; details: in vivo, 120 h; method in brief: as §1
MDA-MB-231 [6] = assay: Antitumor activity against human MDA-MB-231 cells xenografted in athymic nude mouse assessed as delay in tumor growth at 50 mg/kg, ip bid administered every other day started on day 14 followed by compound readministration every other day started on day 27 measured on day 31 relative to control; type: functional; details: route intraperitoneal
Method in brief: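 MDA-MB-231T tumor fragments implanted sc in female athymic nude mice and staged to about 125 mg. Dosing was ip in 10% DMSO in saline/Tween 80, with courses starting day 14 and again day 27. Groups had 8 treated animals and 16 controls. Growth delay (T-C/C) is the median days for treated vs control tumors to reach a predetermined size, normalized to control, as %.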

MDA-MB-231 [7] = assay: Antitumor activity against human MDA-MB-231 cells xenografted in athymic nude mouse assessed as delay in tumor growth at 75 mg/kg, ip qd administered on day 14 for 5 days followed by compound readministration on day 27 measured on day 31 relative to control; type: functional; details: route intraperitoneal; method in brief: as §1
MDA-MB-231 [8] = assay: Antitumor activity against human MDA-MB-231 cells xenografted in athymic nude mouse assessed as tumor growth inhibition at 75 mg/kg, ip qd administered on day 14 for 5 days followed by compound readministration on day 27 measured on day 31 relative to control; type: functional; details: route intraperitoneal; method in brief: as §1
Mus musculus [9] = assay: Toxicity in athymic nude mouse xenografted in human MDA-MB-231 cells assessed as body weight loss at 50 mg/kg, ip bid administered every other day started on day 14 followed by compound readministration every other day started on day 27 (reference value: 6.7%); type: organism-based; parameters: dose 50 mg/kg, route intraperitoneal; details: in vivo
Mus musculus [10] = assay: Toxicity in athymic nude mouse xenografted in human MDA-MB-231 cells assessed as body weight loss at 75 mg/kg, ip qd administered on day 14 for 5 days followed by compound readministration on day 27 (reference value: 6.7%); type: organism-based; parameters: dose 75 mg/kg, route intraperitoneal; details: in vivo, 120 h
HeLa = assay: Antiproliferative activity against human HeLa cells after 48 hrs by SRB assay; type: functional, cell-based
Method in brief: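 Isogenic pairs: parental SK-OV-3 alongside its Pgp-overexpressing subline MDR-M6-6, and parental HeLa alongside βIII-tubulin-transfected HeLa. Antiproliferative IC50 measured by sulforhodamine B assay, averaged from at least three independent experiments ± SD. Relative resistance is the transduced-line IC50 divided by the parental-line IC50.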

MDA-MB-435 = assay: Cytotoxicity against human MDA-MB-435 cells assessed as growth inhibition after 48 hrs by SRB assay; type: functional, cell-based; details: MDA-MB-435, 48 h

COc1ccc(N(C)c2nc(C)nc3c2CC(C)C3)cc1.Cl (racemic)
GI50 (MDA-MB-468): < 10 nM | GI50 (MCF7): < 10 nM | GI50 (PC-3): 14.6 nM | GI50 (ACHN): 14.6 nM | GI50 (OVCAR-8): 32.8 nM | GI50 (SK-MEL-5): < 10 nM | GI50 (SK-MEL-2): 33.1 nM | GI50 (M14): 10.2 nM | GI50 (LOX IMVI): 22.7 nM | GI50 (SNB-19): 36.9 nM | GI50 (SW-620): < 10 nM | GI50 (KM12): < 10 nM | GI50 (HCT-116): 15.1 nM | GI50 (HCC 2998): 24 nM | GI50 (NCI-H522): < 10 nM | GI50 (COLO 205): 18.3 nM | GI50 (A549): 24.4 nM | GI50 (SR): < 10 nM | GI50 (K562): < 10 nM | Ratio IC50 [1]: 1.2

COc1ccc(N(C)c2nc(C)nc3c2CCC3)cc1.Cl
LCK (MDA-MB-231 [2]): -1.5 | LCK (MDA-MB-231 [3]): -1.4 | Activity (Mus musculus [4]): Non-toxic | Activity (Mus musculus [5]): Non-toxic | Activity (MDA-MB-231 [6]): 32% | Activity (MDA-MB-231 [7]): 40% | T/C (MDA-MB-231 [8]): 17% | %max (Mus musculus [9]): 7.8% | %max (Mus musculus [10]): 7.9% | GI50 (MDA-MB-468): < 10 nM | GI50 (MCF7): < 10 nM | GI50 (PC-3): < 10 nM | GI50 (ACHN): < 10 nM | GI50 (OVCAR-8): 21.8 nM | GI50 (SK-MEL-5): < 10 nM | GI50 (SK-MEL-2): 11.9 nM | GI50 (M14): < 10 nM | GI50 (LOX IMVI): 18.4 nM | GI50 (SNB-19): 17 nM | GI50 (SW-620): < 10 nM | GI50 (KM12): < 10 nM | GI50 (HCT-116): < 10 nM | GI50 (HCC 2998): 16.4 nM | GI50 (NCI-H522): < 10 nM | GI50 (COLO 205): < 10 nM | GI50 (A549): 15 nM | GI50 (SR): < 10 nM | GI50 (K562): < 10 nM | IC50 (HeLa): 9.3 nM | IC50 (MDA-MB-435): 7 nM
